For experiment [1], the target named is T1, Aminopeptidase N (Sus scrofa) (UniProt P15145).
T1 sequence (whole entry): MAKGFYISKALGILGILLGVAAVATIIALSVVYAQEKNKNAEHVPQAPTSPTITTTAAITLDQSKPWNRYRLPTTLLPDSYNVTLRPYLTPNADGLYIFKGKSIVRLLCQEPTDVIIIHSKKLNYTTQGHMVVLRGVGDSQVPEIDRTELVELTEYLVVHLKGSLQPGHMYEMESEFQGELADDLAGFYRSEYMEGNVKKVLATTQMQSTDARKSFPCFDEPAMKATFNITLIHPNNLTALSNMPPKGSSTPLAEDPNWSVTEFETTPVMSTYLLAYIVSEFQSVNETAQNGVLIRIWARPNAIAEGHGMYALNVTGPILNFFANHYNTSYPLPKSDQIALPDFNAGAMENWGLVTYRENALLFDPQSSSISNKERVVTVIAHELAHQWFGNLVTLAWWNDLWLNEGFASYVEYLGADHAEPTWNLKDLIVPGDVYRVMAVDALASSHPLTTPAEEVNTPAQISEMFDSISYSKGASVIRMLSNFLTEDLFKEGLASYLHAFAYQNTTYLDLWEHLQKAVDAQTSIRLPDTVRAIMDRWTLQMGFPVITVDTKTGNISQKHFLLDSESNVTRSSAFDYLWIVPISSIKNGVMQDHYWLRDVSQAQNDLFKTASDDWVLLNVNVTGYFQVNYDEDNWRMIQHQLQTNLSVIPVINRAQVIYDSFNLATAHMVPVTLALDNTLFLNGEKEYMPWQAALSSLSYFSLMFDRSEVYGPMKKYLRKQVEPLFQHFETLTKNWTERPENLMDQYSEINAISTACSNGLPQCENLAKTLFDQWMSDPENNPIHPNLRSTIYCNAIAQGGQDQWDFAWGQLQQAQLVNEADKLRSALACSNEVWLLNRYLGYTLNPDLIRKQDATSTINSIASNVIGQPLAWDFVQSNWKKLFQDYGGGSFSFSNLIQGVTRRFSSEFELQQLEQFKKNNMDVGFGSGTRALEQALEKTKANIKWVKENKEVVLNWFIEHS
Description: Inhibition of pig kidney microsomal APN at 10 uM. The method in brief: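 Porcine kidney microsomal APN (ammonium sulfate suspension) diluted 600-fold in 25 mM Tris-HCl pH 7.4. Preincubated with inhibitor for 10 min at room temperature, then Leu-pNA added (0.3 mM stock). Hydrolysis followed at 405 nm at room temperature. Rates normalized to a no-inhibitor control. Single point at 10 µM; IC50 from concentration-velocity curves. Bestatin used as reference.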

For experiment [2], the target named is T2, Aminopeptidase N (Plasmodium falciparum FcB1/Columbia) (UniProt O96935).
T2 sequence (whole entry): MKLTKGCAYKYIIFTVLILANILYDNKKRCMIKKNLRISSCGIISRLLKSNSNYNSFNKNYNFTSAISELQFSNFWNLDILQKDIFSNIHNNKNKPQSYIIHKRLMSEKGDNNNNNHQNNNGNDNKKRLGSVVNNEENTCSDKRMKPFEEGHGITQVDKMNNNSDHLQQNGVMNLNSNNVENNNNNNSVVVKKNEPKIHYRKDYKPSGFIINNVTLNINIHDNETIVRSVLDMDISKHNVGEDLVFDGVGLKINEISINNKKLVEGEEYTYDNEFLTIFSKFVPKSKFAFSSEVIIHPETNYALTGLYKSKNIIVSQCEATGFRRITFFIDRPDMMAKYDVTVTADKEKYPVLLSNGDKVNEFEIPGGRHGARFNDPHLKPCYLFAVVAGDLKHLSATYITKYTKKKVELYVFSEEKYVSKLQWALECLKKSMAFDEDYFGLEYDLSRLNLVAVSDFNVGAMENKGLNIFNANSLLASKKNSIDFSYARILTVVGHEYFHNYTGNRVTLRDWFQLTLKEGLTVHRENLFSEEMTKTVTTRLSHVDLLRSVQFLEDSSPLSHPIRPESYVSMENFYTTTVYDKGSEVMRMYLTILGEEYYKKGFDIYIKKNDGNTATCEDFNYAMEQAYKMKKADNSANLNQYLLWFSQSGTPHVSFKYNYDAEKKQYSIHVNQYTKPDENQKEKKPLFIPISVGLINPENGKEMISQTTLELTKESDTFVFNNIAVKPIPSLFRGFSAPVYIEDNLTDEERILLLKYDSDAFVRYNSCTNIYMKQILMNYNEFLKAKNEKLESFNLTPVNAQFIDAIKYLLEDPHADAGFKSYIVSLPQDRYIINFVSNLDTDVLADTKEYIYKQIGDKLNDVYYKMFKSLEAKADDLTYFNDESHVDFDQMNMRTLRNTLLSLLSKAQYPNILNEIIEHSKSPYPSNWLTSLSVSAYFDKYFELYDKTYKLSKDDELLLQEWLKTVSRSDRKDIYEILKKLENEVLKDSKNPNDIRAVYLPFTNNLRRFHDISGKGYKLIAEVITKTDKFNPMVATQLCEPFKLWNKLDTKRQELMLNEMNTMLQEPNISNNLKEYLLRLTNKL
Description: Inhibition of Plasmodium falciparum FcB1 M1 aminopeptidase at 10 uM. The method in brief: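 Native enzyme purified from P. falciparum FcB1, diluted 10-fold in 25 mM Tris-HCl pH 7.4. Preincubated with inhibitor for 10 min at room temperature, then Leu-pNA substrate added (0.3 mM stock, Km 0.099 mM). Kinetics followed at 405 nm at room temperature. Initial velocities normalized to a no-inhibitor control. Single-point screen at 10 µM; IC50 from velocity versus inhibitor concentration curves. Bestatin used as reference.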

From ChEMBL document CHEMBL1142961, “Novel selective inhibitors of the zinc plasmodial aminopeptidase PfA-M1 as potential antimalarial agents” (J Med Chem, 2007) come the findings set out here.

What is called inhibition is the relative decrease from the control value, in per cent. Regarding `O=C(NO)C(Cc1ccccc1)C(=O)NCCNc1cccc2ccccc12` (centres undefined), the figures for the inhibition in experiment [1] and in experiment [2] were 76% and 59%, respectively.

For the molecule `O=C(CC(=O)N1CCN(c2ccccc2)CC1)NO`, the inhibition was 11% in experiment [1] and -9% in experiment [2].

Turning to `CC(C)CC(C(=O)NO)C(=O)N1CCC2(CC1)C(=O)NCN2c1ccccc1` (centres undefined), the inhibition amounted to 26% in experiment [1] and 7% in experiment [2].

For the molecule `CN(CCCCc1ccccc1)C(=O)C(N)C(=O)NO` (centres undefined), the inhibition came to 10% in experiment [1] and 12% in experiment [2].

Consider `O=C(CC(=O)NCCc1ccccc1)NO`, for which the inhibition in experiment [1] is 27%; in experiment [2], -2%.

Turning to `O=C(CC(=O)N1CCC(n2c(=O)[nH]c3ccccc32)CC1)NO`, the inhibition is 19% in experiment [1] and 6% in experiment [2].

Turning to `O=C(NO)C(Cc1ccccc1)C(=O)N1CCN(C(c2ccccc2)c2ccccc2)CC1` (centres undefined), the inhibition in experiment [1] was determined as 14%; in experiment [2], 0%.

Regarding `NC(C(=O)NO)C(=O)N1CCC2(CC1)C(=O)NCN2c1ccccc1` (centres undefined), the inhibition was 43% in experiment [1] and -6% in experiment [2].

Turning to `NC(C(=O)NO)C(=O)N1CCN(c2ccccc2)CC1` (centres undefined), the inhibition was 11% in experiment [1] and -2% in experiment [2].

With `O=C(CC(=O)NCc1cccnc1)NO`, the results for the inhibition in experiment [1] and in experiment [2] were 18% and 3%, respectively.

In the case of `NC(C(=O)NO)C(=O)NCc1ccccc1` (centres undefined), the inhibition in experiment [1] came out at 77%; in experiment [2] it was 10%.

`NC(C(=O)NO)C(=O)N[C@H]1CCN(Cc2ccccc2)C1` (some centres undefined): the values for the inhibition in experiment [1] and in experiment [2] were 37% and 2%, respectively.

Regarding `NC(C(=O)NO)C(=O)N(CCc1ccccc1)Cc1ccccc1` (centres undefined), the inhibition in experiment [1] came to 34%; in experiment [2], 4%.

As to `CC(C)CC(C(=O)NO)C(=O)NCc1ccc(C(F)(F)F)cc1` (centres undefined), the inhibition in experiment [1] was found to be 45%; in experiment [2], 24%.

Consider `O=C(NO)C(Cc1cccc(Oc2ccccc2)c1)C(=O)N1CCC2(CC1)C(=O)NCN2c1ccccc1` (centres undefined), for which the values for the inhibition in experiment [1] and in experiment [2] were 70% and 65%, respectively.

Regarding `O=C(NO)C(Cc1cccc(Oc2ccccc2)c1)C(=O)NCc1cccc(-c2ccccc2)c1` (centres undefined), the inhibition in experiment [1] was 81%; in experiment [2] it was 41%.

Regarding `O=C(CC(=O)N1CCC2(CCNc3ccccc3O2)CC1)NO`, the results for the inhibition in experiment [1] and in experiment [2] were 27% and -5%, respectively.

For `O=C(NO)C(Cc1cccc(Oc2ccccc2)c1)C(=O)N1CCN(Cc2ccc3c(c2)OCO3)CC1` (centres undefined), the results for the inhibition in experiment [1] and in experiment [2] were 31% and 97%, respectively.

`CN(CCCNC(=O)C(Cc1ccccc1)C(=O)NO)c1ccccc1` (centres undefined): the inhibition stood at 46% in experiment [1] and 67% in experiment [2].

As to `NC(C(=O)NO)C(=O)N1CCN(Cc2ccc3c(c2)OCO3)CC1` (centres undefined), the inhibition is 23% in experiment [1] and -3% in experiment [2].

For `NC(C(=O)NO)C(=O)N1CCN(Cc2ccccc2)CC1` (centres undefined), the inhibition in experiment [1] is -5%; in experiment [2] it was 18%.

In the case of `CC(C)CC(C(=O)NO)C(=O)N1CCN(Cc2ccccc2)CC1` (centres undefined), the inhibition in experiment [1] stood at 28%; in experiment [2], 29%.

Consider `O=C(NO)C(Cc1cccc(Oc2ccccc2)c1)C(=O)NCCC(c1ccccc1)c1ccccc1` (centres undefined), for which the values for the inhibition in experiment [1] and in experiment [2] were 59% and 50%, respectively.

`CN(Cc1ccccc1)C(=O)C(Cc1ccccc1)C(=O)NO` (centres undefined): the inhibition was 36% in experiment [1] and 45% in experiment [2].

As for `NC(C(=O)NO)C(=O)N1CCC2(CCNc3ccccc3O2)CC1` (centres undefined), the inhibition in experiment [1] was 9%; in experiment [2], -4%.

As to `O=C(NO)C(Cc1cccc(Oc2ccccc2)c1)C(=O)NC1CCN(Cc2ccccc2)CC1` (centres undefined), the inhibition stood at 72% in experiment [1] and 5% in experiment [2].

In the case of `O=C(NO)C(Cc1ccccc1)C(=O)NCc1cccnc1` (centres undefined), the values for the inhibition in experiment [1] and in experiment [2] were 15% and -6%, respectively.

As for `O=C(CC(=O)NCCc1ccccn1)NO`, the inhibition was 16% in experiment [1] and -2% in experiment [2].

`NC(C(=O)NO)C(=O)NCc1ccc(C(F)(F)F)cc1` (centres undefined): the inhibition worked out at 55% in experiment [1] and 6% in experiment [2].

Turning to `O=C(NO)C(Cc1ccccc1)C(=O)NCCc1ccccn1` (centres undefined), the figures for the inhibition in experiment [1] and in experiment [2] were 47% and 29%, respectively.

Turning to `CC(C)CC(C(=O)NO)C(=O)N(CCc1ccccc1)Cc1ccccc1` (centres undefined), the inhibition in experiment [1] is 105%; in experiment [2] it was 42%.

`O=C(CC(=O)NCc1ccccc1)NO`: the inhibition in experiment [1] was found to be 19%; in experiment [2], 2%.

As for `O=C(CC(=O)N1CCc2ccccc2C1)NO`, the results for the inhibition in experiment [1] and in experiment [2] were 19% and -3%, respectively.

Consider `CC(C)CN(CCCCc1ccccc1)C(=O)C(N)C(=O)NO` (centres undefined), for which the inhibition was -1% in experiment [1] and 37% in experiment [2].

`O=C(CC(=O)N1CCN(C(c2ccccc2)c2ccccc2)CC1)NO`: the figures for the inhibition in experiment [1] and in experiment [2] were 14% and 21%, respectively.

On to `O=C(NO)C(Cc1ccccc1)C(=O)N1CCC(n2c(=O)[nH]c3ccccc32)CC1` (centres undefined), for which the inhibition in experiment [1] was 56%; in experiment [2], -1%.

With `O=C(NO)C(Cc1cccc(Oc2ccccc2)c1)C(=O)N1CCC(n2c(=O)[nH]c3ccccc32)CC1` (centres undefined), the inhibition in experiment [1] amounted to 76%; in experiment [2], 74%.

In the case of `NC(C(=O)NO)C(=O)NCc1cccc(Oc2ccccc2)c1` (centres undefined), the inhibition turned out to be 31% in experiment [1] and 51% in experiment [2].

Regarding `O=C(CC(=O)NCc1ccc(C(F)(F)F)cc1)NO`, the inhibition is 40% in experiment [1] and 1% in experiment [2].

For `O=C(CC(=O)NCc1ccc(F)cc1)NO`, the values for the inhibition in experiment [1] and in experiment [2] were 16% and 6%, respectively.

As to `O=C(CC(=O)N[C@H]1CCN(Cc2ccccc2)C1)NO`, the inhibition was 19% in experiment [1] and -3% in experiment [2].

Regarding `Cc1ccccc1CNC(=O)C(CC(C)C)C(=O)NO` (centres undefined), the inhibition was 98% in experiment [1] and 88% in experiment [2].

For `CN(CCCCc1ccccc1)C(=O)C(Cc1ccccc1)C(=O)NO` (centres undefined), the inhibition was found to be 53% in experiment [1] and 76% in experiment [2].

For `NC(C(=O)NO)C(=O)NCCCc1ccccc1` (centres undefined), the inhibition in experiment [1] came out at 8%; in experiment [2], 64%.

Consider `O=C(NO)C(Cc1ccccc1)C(=O)N1CCN(c2ccccc2)CC1` (centres undefined), for which the inhibition in experiment [1] is 46%; in experiment [2], 20%.

Consider `CC(C)CC(C(=O)NO)C(=O)NCCCN(C)c1ccccc1` (centres undefined), for which the figures for the inhibition in experiment [1] and in experiment [2] were 81% and 66%, respectively.

Turning to `O=C(CC(=O)NC1CCN(Cc2ccccc2)CC1)NO`, the inhibition in experiment [1] is 14%; in experiment [2], -2%.
